Data reported in ChEMBL document CHEMBL1137302 (J Med Chem, 2006).
Activity calls are given as the source filed them. The rule behind the calls is not given here.

Columns and labels:
D(2) dopamine receptor [1] = target: T1, D(2) dopamine receptor (Homo sapiens, UniProt P14416); test: Binding affinity to human D2S receptor
[2] = target: D(3) dopamine receptor (Homo sapiens) (UniProt P35462); test: Agonist activity at human D3 receptor in HEK293 cells coexpressing G-alpha-qo5 by FLIPR upto 10 uM; format: functional, cell-based
Mustela putorius furo [3] = species: Mustela putorius furo; test: Induction of emesis in ferret; format: functional, organism-based
Mustela putorius furo [4] = species: Mustela putorius furo; test: Induction of nausea in ferret; format: functional, organism-based
D(4) dopamine receptor [5] = target: T2, D(4) dopamine receptor (Rattus norvegicus, UniProt P30729); test: Agonist activity at rat D4 receptor in HEK293 cells coexpressing G-alpha-qo5 by FLIPR; format: functional, cell-based
T2 sequence (P30729 whole entry): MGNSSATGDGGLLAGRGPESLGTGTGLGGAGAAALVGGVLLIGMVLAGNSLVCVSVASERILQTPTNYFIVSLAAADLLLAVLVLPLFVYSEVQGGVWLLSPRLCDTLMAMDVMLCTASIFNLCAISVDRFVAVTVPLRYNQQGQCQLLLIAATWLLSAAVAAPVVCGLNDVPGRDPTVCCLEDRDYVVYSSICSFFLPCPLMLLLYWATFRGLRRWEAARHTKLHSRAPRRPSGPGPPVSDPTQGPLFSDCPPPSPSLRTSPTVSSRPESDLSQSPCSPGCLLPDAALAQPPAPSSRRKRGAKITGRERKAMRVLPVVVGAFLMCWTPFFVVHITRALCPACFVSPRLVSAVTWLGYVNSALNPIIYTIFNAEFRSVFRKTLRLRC

[6] = Agonist activity at ferret D4 receptor in HEK293 cells coexpressing G-alpha-qo5 by FLIPR relative to dopamine; format: functional, Mustela putorius furo
[7] = target: T3, D(4) dopamine receptor (Rattus norvegicus) (UniProt P30729); test: Agonist activity at rat D4 receptor in HEK293 cells co-expressing Galphaqo5 by FLIPR relative to dopamine; format: functional, cell-based
T3 sequence (whole entry): T2 sequence (P30729 whole entry)

D(2) dopamine receptor [8] = target: T1, D(2) dopamine receptor; test: Agonist activity at human D2 receptor in HEK293 cells coexpressing G-alpha-qo5 by FLIPR relative to dopamine upto 10 uM; format: functional, cell-based
Procedure, shortened: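 Ca2+ flux by FLIPR in HEK cells cotransfected with the D2 receptor (human, ferret or rat) plus chimeric G protein Gqo5.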

[9] = target: T4, D(4) dopamine receptor (Homo sapiens) (UniProt P21917); test: Activity at human D4.4 receptor in HEK293 cells co-expressing Galphaqo5 by FLIPR; format: functional, cell-based; conditions: filed as agonist
T4 sequence (whole entry): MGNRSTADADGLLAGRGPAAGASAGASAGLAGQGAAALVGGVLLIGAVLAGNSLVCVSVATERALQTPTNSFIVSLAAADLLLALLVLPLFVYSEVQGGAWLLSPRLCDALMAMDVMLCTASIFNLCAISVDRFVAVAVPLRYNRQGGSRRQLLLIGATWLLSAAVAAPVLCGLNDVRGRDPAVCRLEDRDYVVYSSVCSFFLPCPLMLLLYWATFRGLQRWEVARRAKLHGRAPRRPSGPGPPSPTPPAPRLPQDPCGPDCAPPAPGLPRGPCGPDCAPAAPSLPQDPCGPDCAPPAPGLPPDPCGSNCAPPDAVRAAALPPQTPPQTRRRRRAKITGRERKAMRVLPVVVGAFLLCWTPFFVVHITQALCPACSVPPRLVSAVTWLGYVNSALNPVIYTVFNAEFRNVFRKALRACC

D(2) dopamine receptor [10] = target: T1, D(2) dopamine receptor; test: Displacement of [125I]7-OH-PIPAT from human D2L receptor expressed in HEK293 cell membrane; format: cell membranes
[11] = target: Phosphodiesterase 1 (Homo sapiens) (UniProt P54750+Q01064+Q14123); test: Activity at PDE1 at 10 uM; format: protein assay
Procedure, shortened: (§1)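 Broad selectivity panel (over 70 receptors, ion channels and neuronal receptors, PDE1-6 included) run at a single 10 µM concentration.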

[12] = target: cGMP-dependent 3',5'-cyclic phosphodiesterase (Homo sapiens) (UniProt O00408); test: Activity at PDE2 at 10 uM; procedure, shortened: as §1
[13] = target: Phosphodiesterase 3 (Homo sapiens) (UniProt Q14432+Q13370); test: Activity at PDE3 at 10 uM; format: protein assay; procedure, shortened: as §1
[14] = target: cGMP-specific 3',5'-cyclic phosphodiesterase (Homo sapiens) (UniProt O76074); test: Activity at PDE5 at 10 uM; procedure, shortened: as §1
Rattus norvegicus = test: Proerectile activity in rat measured as incidence of penile erection at 0.1 umol/kg, sc; format: functional
Procedure, shortened: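 Conscious male rats were given a single subcutaneous injection and observed for penile erections over the following 60 min. The read-out was the incidence of erections, expressed as % of animals ± SEM (n = 12–32 animals per group), with significance tested against controls. The value is the maximal incidence at the maximally effective dose.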

D(4) dopamine receptor [15] = target: T5, D(4) dopamine receptor (Homo sapiens, UniProt P21917); test: Agonist activity at human D4.4 receptor in HEK293 cells coexpressing G-alpha-qo5 by FLIPR; format: functional, cell-based
T5 sequence (P21917 whole entry): T4 sequence (whole entry)

[16] = Half life in monkey at 1 mg/kg, po; format: ADME, organism-based, Macaca mulatta; design: dose 1 mg/kg, route oral; conditions: rhesus monkey, in vivo
Procedure, shortened: (§2)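 Single 1 mg/kg dose given iv, sc or orally to Sprague-Dawley rats, dogs and monkeys; plasma concentrations followed over time (mean ± SEM, n = 3). Cmax, AUC, half-life, clearance and bioavailability calculated from the curves.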

[17] = Cmax in rat at 1 mg/kg, sc; format: ADME, organism-based; design: dose 1 mg/kg, route subcutaneous; conditions: in vivo; procedure, shortened: as §2
[18] = Cmax in rat at 1 mg/kg, po; format: ADME, organism-based; design: dose 1 mg/kg, route oral; conditions: in vivo; procedure, shortened: as §2
[19] = Bioavailability in rat at 1 mg/kg, sc; format: ADME, organism-based; conditions: in vivo; procedure, shortened: as §2
[20] = Bioavailability in monkey at 1 mg/kg, po; format: ADME, organism-based, Macaca mulatta; conditions: rhesus monkey, in vivo; procedure, shortened: as §2
[21] = Half life in rat at 1 mg/kg, sc; format: ADME, organism-based; design: dose 1 mg/kg, route subcutaneous; conditions: in vivo; procedure, shortened: as §2
[22] = Half life in rat at 1 mg/kg, po; format: ADME, organism-based; design: dose 1 mg/kg, route oral; conditions: in vivo; procedure, shortened: as §2
[23] = Half life in dog at 1 mg/kg, po; format: ADME, organism-based, Canis lupus familiaris; design: dose 1 mg/kg, route oral; conditions: in vivo; procedure, shortened: as §2
[24] = Cmax in monkey at 1 mg/kg, po; format: ADME, organism-based, Macaca mulatta; design: dose 1 mg/kg, route oral; conditions: rhesus monkey, in vivo; procedure, shortened: as §2
[25] = AUC in rat at 1 mg/kg, sc; format: ADME, organism-based; design: dose 1 mg/kg, route subcutaneous; conditions: plasma; procedure, shortened: as §2
[26] = AUC in rat at 1 mg/kg, po; format: ADME, organism-based; design: dose 1 mg/kg, route oral; conditions: plasma; procedure, shortened: as §2
[27] = AUC in monkey at 1 mg/kg, po; format: ADME, organism-based, Macaca mulatta; design: dose 1 mg/kg, route oral; conditions: rhesus monkey, plasma; procedure, shortened: as §2
[28] = Plasma clearance in iv dosed rat; format: ADME, organism-based; procedure, shortened: as §2
[29] = Plasma clearance in iv dosed dog; format: ADME, organism-based, Canis lupus familiaris; procedure, shortened: as §2
hERG = hERG (Homo sapiens, UniProt Q12809); test: Blockade of current at hERG expressed in HEK293 cells at 1 ug/mL; format: cell-based; conditions: HEK293 cells that express hERG
Procedure, shortened: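 hERG stably expressed in HEK 293 cells (MEM with 10% FBS, G418), whole-cell voltage clamp. Pipette: K aspartate/KCl/EGTA/MgATP, pH 7.3. Bath: NaCl-based HEPES, pH 7.4. Compound dissolved in DMSO and diluted in bath (DMSO ≤0.1%), one concentration per cell. Steps to -25, 0, 25, 50 mV for 3 s, then -50 mV for 4 s, from -80 mV every 15 s.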

[30] = Effect on canine cardiac Purkinje fiber repolarization measured as prolongation of action potential duration at 3 ug/mL; format: functional, Canis lupus familiaris
Procedure, shortened: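 Canine Purkinje fibers impaled with 3 M KCl microelectrodes. Fibers accepted with resting potential below -80 mV and APD 300-500 ms. Paced at BCL 2 s, then 800 and 400 ms. Two ascending concentrations applied, each after 25 min equilibration. APD90 measured at all three rates.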

T1 sequence (P14416 whole entry): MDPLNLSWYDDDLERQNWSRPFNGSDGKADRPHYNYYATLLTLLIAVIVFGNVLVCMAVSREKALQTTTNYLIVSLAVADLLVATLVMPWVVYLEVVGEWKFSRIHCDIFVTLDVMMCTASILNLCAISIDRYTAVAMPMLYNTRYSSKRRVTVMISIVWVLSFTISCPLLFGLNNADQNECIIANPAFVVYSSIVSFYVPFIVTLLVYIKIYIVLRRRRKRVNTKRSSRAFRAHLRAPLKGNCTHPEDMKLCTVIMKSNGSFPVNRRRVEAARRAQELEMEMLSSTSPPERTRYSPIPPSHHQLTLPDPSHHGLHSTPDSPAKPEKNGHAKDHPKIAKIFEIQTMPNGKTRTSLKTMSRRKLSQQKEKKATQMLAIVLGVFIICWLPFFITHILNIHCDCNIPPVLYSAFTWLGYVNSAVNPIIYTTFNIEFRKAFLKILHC
Sequence of cGMP-dependent 3',5'-cyclic phosphodiesterase (Homo sapiens) (O00408 whole entry): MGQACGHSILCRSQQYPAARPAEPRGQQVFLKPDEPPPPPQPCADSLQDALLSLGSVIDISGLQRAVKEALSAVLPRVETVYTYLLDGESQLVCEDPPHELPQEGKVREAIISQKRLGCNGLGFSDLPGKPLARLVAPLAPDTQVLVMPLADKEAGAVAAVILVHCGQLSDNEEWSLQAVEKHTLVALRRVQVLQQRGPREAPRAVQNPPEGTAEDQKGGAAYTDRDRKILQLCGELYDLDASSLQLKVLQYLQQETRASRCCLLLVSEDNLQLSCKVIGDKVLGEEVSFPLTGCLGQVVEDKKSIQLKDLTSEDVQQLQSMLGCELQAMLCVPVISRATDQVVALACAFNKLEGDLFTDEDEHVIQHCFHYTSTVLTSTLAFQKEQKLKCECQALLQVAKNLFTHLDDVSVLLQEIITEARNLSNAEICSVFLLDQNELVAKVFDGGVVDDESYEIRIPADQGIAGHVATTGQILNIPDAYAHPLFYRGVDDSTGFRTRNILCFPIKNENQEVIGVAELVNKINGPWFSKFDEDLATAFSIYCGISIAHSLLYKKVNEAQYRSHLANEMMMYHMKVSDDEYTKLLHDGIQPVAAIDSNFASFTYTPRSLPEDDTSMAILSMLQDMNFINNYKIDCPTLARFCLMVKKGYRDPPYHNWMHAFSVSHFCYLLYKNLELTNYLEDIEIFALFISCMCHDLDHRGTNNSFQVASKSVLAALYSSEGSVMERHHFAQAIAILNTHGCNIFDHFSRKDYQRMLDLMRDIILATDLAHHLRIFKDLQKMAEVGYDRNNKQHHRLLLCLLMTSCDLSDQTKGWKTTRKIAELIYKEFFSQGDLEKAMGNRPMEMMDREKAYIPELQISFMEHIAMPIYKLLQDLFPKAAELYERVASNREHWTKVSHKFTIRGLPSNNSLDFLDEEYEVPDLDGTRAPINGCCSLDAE
Sequence of hERG (Q12809 whole entry): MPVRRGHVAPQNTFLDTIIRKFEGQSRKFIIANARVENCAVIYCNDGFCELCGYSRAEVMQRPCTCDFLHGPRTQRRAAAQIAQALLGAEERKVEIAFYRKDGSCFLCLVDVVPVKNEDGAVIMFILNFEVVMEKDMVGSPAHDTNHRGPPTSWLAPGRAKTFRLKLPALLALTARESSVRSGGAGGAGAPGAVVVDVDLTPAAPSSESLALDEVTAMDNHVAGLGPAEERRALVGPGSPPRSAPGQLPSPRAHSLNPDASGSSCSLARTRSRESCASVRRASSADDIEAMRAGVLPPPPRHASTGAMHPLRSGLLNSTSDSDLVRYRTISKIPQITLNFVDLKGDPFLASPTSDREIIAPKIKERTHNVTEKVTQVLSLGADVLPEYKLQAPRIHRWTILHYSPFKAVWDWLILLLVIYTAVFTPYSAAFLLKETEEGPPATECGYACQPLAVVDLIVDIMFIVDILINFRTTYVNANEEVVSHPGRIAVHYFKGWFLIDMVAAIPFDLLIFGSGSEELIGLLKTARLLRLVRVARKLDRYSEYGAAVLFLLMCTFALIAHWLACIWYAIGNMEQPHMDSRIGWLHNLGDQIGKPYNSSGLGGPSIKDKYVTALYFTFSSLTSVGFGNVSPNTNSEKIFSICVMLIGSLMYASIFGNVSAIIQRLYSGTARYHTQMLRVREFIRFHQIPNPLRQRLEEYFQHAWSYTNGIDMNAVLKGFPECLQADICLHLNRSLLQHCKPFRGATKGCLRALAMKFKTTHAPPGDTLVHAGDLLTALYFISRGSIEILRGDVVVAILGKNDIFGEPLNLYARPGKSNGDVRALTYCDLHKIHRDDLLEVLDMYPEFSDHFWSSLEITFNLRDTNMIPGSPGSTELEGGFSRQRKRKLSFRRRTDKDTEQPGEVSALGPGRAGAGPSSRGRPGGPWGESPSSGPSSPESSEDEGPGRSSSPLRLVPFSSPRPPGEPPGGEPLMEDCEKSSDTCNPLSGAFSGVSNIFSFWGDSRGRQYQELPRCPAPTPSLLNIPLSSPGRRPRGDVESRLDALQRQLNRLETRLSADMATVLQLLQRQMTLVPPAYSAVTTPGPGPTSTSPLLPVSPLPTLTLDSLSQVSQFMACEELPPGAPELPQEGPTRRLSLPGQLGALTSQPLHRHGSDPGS
Sequence of D(3) dopamine receptor (Homo sapiens) (P35462 whole entry): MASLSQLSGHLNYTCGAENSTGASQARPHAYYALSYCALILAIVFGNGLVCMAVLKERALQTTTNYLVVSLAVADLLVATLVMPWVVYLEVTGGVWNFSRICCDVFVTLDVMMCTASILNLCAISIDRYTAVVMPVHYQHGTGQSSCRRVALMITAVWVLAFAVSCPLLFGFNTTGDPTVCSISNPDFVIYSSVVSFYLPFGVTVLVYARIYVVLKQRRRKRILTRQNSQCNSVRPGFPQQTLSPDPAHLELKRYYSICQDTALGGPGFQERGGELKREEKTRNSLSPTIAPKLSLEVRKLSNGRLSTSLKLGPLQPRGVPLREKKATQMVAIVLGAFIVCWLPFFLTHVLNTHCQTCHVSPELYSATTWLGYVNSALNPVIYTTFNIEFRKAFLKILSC

Ki (D(2) dopamine receptor [1]): > 10 µM
Activity [2]: inactive
EC50 (D(4) dopamine receptor [5]): 93 nM
Efficacy [7]: 78%
Activity (D(2) dopamine receptor [8]): inactive
Activity [9]: Agonist
Ki (D(2) dopamine receptor [10]): > 10 µM
Activity [11]: inactive
Activity [12]: inactive
Activity [13]: inactive
Activity [14]: inactive
EC50 (D(4) dopamine receptor [15]): 89 nM
half-life [16]: 120 min
Cmax [17]: 465 ng/mL
Cmax [18]: 417 ng/mL
bioavailability [19]: 84%
bioavailability [20]: 91%
half-life [21]: 72 min
half-life [22]: 108 min
half-life [23]: 126 min
Cmax [24]: 660 ng/mL
AUC [25]: 1140 ng·h/mL
AUC [26]: 922 ng·h/mL
AUC [27]: 2280 ng·h/mL
clearance [28]: 12.3 mL/min/kg
clearance [29]: 3.33 mL/min/kg
Compound: Cc1cccc(C(=O)NCN2CCC(c3cccc[n+]3[O-])CC2)c1
Activity (Mustela putorius furo [3]): inactive
Activity (Mustela putorius furo [4]): inactive
Efficacy [6]: 76%
Activity (Rattus norvegicus): 75%
inhibition at 1 ug/mL (hERG): 14.4%
Activity [30]: 4.3%
